One experiment concerns A2780. As to the kind of experiment: Cytotoxicity against human A2780 cells. The class given is functional, cell-based. Put shortly: (§1)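 Cytotoxicity against a panel of six human tumor lines (A549, Bel-7402, BGC-823, HCT-8, HCT-116, A2780) was measured in vitro by MTT assay.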
Another experiment has as its system Bel-7402. Put plainly: Cytotoxicity against human Bel7402 cells. In kind it is functional, cell-based. The gist of the method: as §1
Another experiment relates to BGC-823. As to the kind of experiment: Cytotoxicity against human BGC823 cells. The class given is functional, cell-based. Put shortly: as §1
The test system of another experiment is HCT-116. Put plainly: Cytotoxicity against human HCT116 cells. The class given is functional, cell-based. Put shortly:
as §1

The next experiment relates to HCT-8. Put plainly: Cytotoxicity against human HCT8 cells. In kind it is functional, cell-based. The gist of the method: as §1
In the next experiment the test system is A549. Put plainly: Cytotoxicity against human A549 cells. In kind it is functional, cell-based. The gist of the method: as §1
Experiment [1] is described as follows: Antiinflammatory activity in rat PMNC assessed as inhibition of platelet-activating factor-induced beta-glucuronidase release. In kind it is functional. Put shortly: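 In vitro assay on rat polymorphonuclear leukocytes stimulated with platelet-activating factor; β-glucuronidase release was measured, with a positive control run alongside. Inhibitory potency is reported as IC50 in µM.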

Activity calls are given as the source filed them. The calls are words filed in the database; no cut-off is given here.

Regarding `CS[C@@]12C[C@H]3C(=O)C=C[C@H](O)[C@H]3N1C(=O)[C@]1(SC)C[C@H]3C(=O)CC[C@H](O)[C@H]3N1C2=O`, the inhibition entry in the experiment with A2780, with Bel-7402, in the experiment on BGC-823, in the experiment with HCT-116, with HCT-8 and with A549 was “inactive” throughout.

As to `CS[C@@]12C[C@H]3[C@@H]([C@@H](O)CC[C@@H]3O)N1C(=O)[C@]1(SC)C[C@H]3[C@@H]([C@@H](O)CC[C@@H]3O)N1C2=O`, the inhibition result with A2780, with Bel-7402, in the experiment with BGC-823, with HCT-116, in the experiment on HCT-8 and in the experiment with A549 was “inactive” each time.

For the compound `O=C1C[C@H]2SS[C@@]34C[C@@H]1[C@@H]([C@H]2O)N3C(=O)[C@@]12C[C@H]3C(=O)C[C@@H](S1)[C@H](O)[C@H]3N2C4=O`, the inhibition entry in the experiment on A2780, in the experiment with Bel-7402, in the experiment on BGC-823, in the experiment on HCT-116, in the experiment with HCT-8 and in the experiment with A549 was “inactive” throughout.

Consider `O=C1C[C@H]2S[C@@]34C[C@@H]1[C@@H]([C@H]2O)N3C(=O)[C@@]12C[C@H]3C(=O)[C@@H](S1)[C@H](O)[C@H](O)[C@H]3N2C4=O` [EPICOCCIN E], for which the inhibition result in the experiment on A2780, with Bel-7402, in the experiment with BGC-823, in the experiment with HCT-116, in the experiment with HCT-8 and with A549 was “inactive” in each case. In addition, the IC50 (as a rule, the midpoint of a concentration-inhibition curve) in experiment [1] was determined as 1.98 µM.

In the case of `O=C1C[C@H]2SS[C@@]34C[C@@H]1[C@@H]([C@H]2O)N3C(=O)[C@]12C[C@H]3C(=O)[C@H](C[C@H](O)[C@H]3N1C4=O)S2`, the inhibition entry in the experiment on A2780, with Bel-7402, in the experiment with BGC-823, in the experiment on HCT-116, in the experiment on HCT-8 and in the experiment with A549 was “inactive” throughout.

For `CS[C@@]12C[C@H]3C(=O)CC[C@H](O)[C@H]3N1C(=O)[C@@]13C[C@H]4C(=O)C[C@@H](S1)[C@H](O)[C@H]4N3C2=O`, the inhibition result in the experiment with A2780, in the experiment with Bel-7402, in the experiment with BGC-823, in the experiment with HCT-116, in the experiment with HCT-8 and in the experiment on A549 was “inactive” in each case.

For the compound `O=C1C[C@@H]2SS[C@@]34C[C@@H]1[C@@H]([C@H]2O)N3C(=O)[C@@]12C[C@H]3C(=O)C[C@H](SS1)[C@H](O)[C@H]3N2C4=O`, the inhibition entry in the experiment on A2780, in the experiment with Bel-7402, in the experiment on BGC-823, in the experiment on HCT-116, in the experiment with HCT-8 and with A549 was “inactive” in each case.

On to `O=C1C[C@H]2SS[C@@]34C[C@@H]1[C@@H]([C@H]2O)N3C(=O)[C@@]12C[C@H]3C(=O)[C@@H](S1)[C@@H](O)[C@H](O)[C@H]3N2C4=O`, for which the inhibition result with A2780, in the experiment on Bel-7402, with BGC-823, in the experiment with HCT-116, with HCT-8 and in the experiment with A549 was “inactive” each time.

As to `O=C1C[C@@H]2SS[C@@]34C[C@@H]1[C@@H]([C@H]2O)N3C(=O)[C@@]12C[C@H]3C(=O)[C@H](S1)[C@H](O)[C@H](O)[C@H]3N2C4=O`, the inhibition entry in the experiment with A2780, with Bel-7402, in the experiment with BGC-823, with HCT-116, in the experiment with HCT-8 and in the experiment on A549 was “inactive” throughout.

As to `CS[C@@]12C[C@H]3C(=O)C[C@H](O)[C@H](O)[C@H]3N1C(=O)[C@@]13C[C@H]4C(=O)C[C@@H](SS1)[C@H](O)[C@H]4N3C2=O`, the inhibition result in the experiment with A2780, with Bel-7402, in the experiment with BGC-823, with HCT-116, in the experiment with HCT-8 and in the experiment with A549 was “inactive” each time.

Turning to `CS[C@@]12C[C@H]3C(=O)CC[C@H](O)[C@H]3N1C(=O)[C@]1(SC)C[C@H]3[C@@H]([C@@H](O)CC[C@@H]3O)N1C2=O`, the inhibition result in the experiment on A2780, in the experiment with Bel-7402, with BGC-823, with HCT-116, with HCT-8 and with A549 was “inactive” each time.

As for `C[C@@H]1C(=O)O[C@H]2[C@H](O)[C@@]34[C@H]5C[C@@H](C(C)(C)C)[C@]36[C@@H](OC(=O)[C@@H]6O)O[C@@]4(C(=O)O5)[C@@]12O` [GINKOLIDE B], in experiment [1], the 50% inhibitory concentration (IC50) came to 2.35 µM.

For `CS[C@@]12C[C@H]3[C@@H]([C@@H](O)CC[C@@H]3O)N1C(=O)[C@@]13C[C@H]4C(=O)C[C@@H](S1)[C@H](O)[C@H]4N3C2=O`, the inhibition entry in the experiment with A2780, in the experiment on Bel-7402, in the experiment on BGC-823, in the experiment with HCT-116, in the experiment on HCT-8 and with A549 was “inactive” each time.

Consider `CS[C@@]12CC3=CC=C[C@H](O)[C@H]3N1C(=O)[C@]13C[C@@]4(O)[C@H](C=C[C@H](O)[C@H]4N1C2=O)S3`, for which the inhibition result in the experiment on A2780, in the experiment with Bel-7402, with BGC-823, with HCT-116, in the experiment on HCT-8 and with A549 was “inactive” each time.

Regarding `CS[C@@]12C[C@H]3C(=O)CC[C@H](O)[C@H]3N1C(=O)[C@]1(SC)C[C@H]3C(=O)CC[C@H](O)[C@H]3N1C2=O` [EPICOCCIN G], the inhibition entry with A2780, in the experiment on Bel-7402, in the experiment on BGC-823, in the experiment with HCT-116, in the experiment with HCT-8 and in the experiment on A549 was “inactive” each time. For the same compound, the IC50 in experiment [1] is 3.07 µM.

As for `O=C1N2[C@H]3[C@H](C[C@]24SS[C@]12C[C@H]1[C@@H]([C@@H](O)CC[C@@H]1O)N2C4=O)[C@@H](O)CC[C@@H]3O`, the inhibition entry in the experiment on A2780, in the experiment with Bel-7402, in the experiment on BGC-823, in the experiment with HCT-116, with HCT-8 and in the experiment with A549 was “inactive” throughout.

As for `O=C1CC[C@H](O)[C@H]2[C@H]1C[C@@]13SS[C@]4(C[C@H]5[C@@H]([C@@H](O)CC[C@@H]5O)N4C1=O)C(=O)N23`, the inhibition result with A2780, with Bel-7402, with BGC-823, with HCT-116, in the experiment on HCT-8 and in the experiment with A549 was “inactive” throughout.

In the case of `CS[C@@]12C[C@H]3C(=O)CC[C@H](O)[C@H]3N1C(=O)[C@@]13C[C@H]4C(=O)C[C@@H](SS1)[C@H](O)[C@H]4N3C2=O` [EPICOCCIN M], the inhibition result with A2780, with Bel-7402, in the experiment on BGC-823, with HCT-116, with HCT-8 and in the experiment with A549 was “inactive” throughout. In addition, in experiment [1], the concentration for half-maximal inhibition (IC50) turned out to be 4.16 µM.

Turning to `O=C1N[C@@H](Cc2ccccc2)C(=O)N[C@H]1Cc1ccccc1`, the inhibition result in the experiment on A2780, with Bel-7402, in the experiment on BGC-823, in the experiment on HCT-116, in the experiment on HCT-8 and with A549 was “inactive” each time.

For `CCO[C@@H]1[C@H](O)[C@@H]2[C@H]3C[C@@]4(S[C@@H]1C3=O)C(=O)N1[C@@H]3[C@@H](O)[C@H]5CC(=O)[C@@H]3C[C@@]1(SS5)C(=O)N24` [EPICOCCIN S], the inhibition result with A2780, in the experiment on Bel-7402, in the experiment on BGC-823, with HCT-116, in the experiment on HCT-8 and in the experiment on A549 was “inactive” in each case. Further, the concentration for half-maximal inhibition (IC50) in experiment [1] was found to be 4.95 µM.

The values are drawn from ChEMBL document CHEMBL1177738, “Thiodiketopiperazines produced by the endophytic fungus Epicoccum nigrum” (J Nat Prod, 2010).
